These results are taken from ChEMBL document CHEMBL1121550, “Amino acid and dipeptide derivatives of daunorubicin. 1. Synthesis, physicochemical properties, and lysosomal digestion” (J Med Chem, 1980).

The test system of test [1] is Nucleic Acid. Put plainly: Maximal binding (nmax) sites to herring sperm DNA. Estimated from Scatchard plots. The class given is nucleic-acid assay. Conditions: Clupeidae. An outline of the steps: (§1)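 Spectral titration: drug at 200 µg/mL in PBS pH 7.4 (NaCl 137 mM, KCl 3 mM, Na2HPO4 8 mM, KH2PO4 1.5 mM) titrated with 0.05–2.00 mL highly polymerized herring sperm DNA (2.34 mg/mL in 0.9% NaCl), made to 4.0 mL. Free and bound drug estimated from absorbance at 475 nm; Scatchard plot (nx/Df vs nx) yields Ka and nmax.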

Test [2] concerns Nucleic Acid. The test can be described thus: Apparent binding affinity to herring sperm DNA at 25 degree Celsius in PBS buffer with pH 7.4. The class given is nucleic-acid assay. Conditions: Clupeidae. An outline of the steps: as §1

As to `COc1cccc2c1C(=O)c1c(O)c3c(c(O)c1C2=O)C[C@@](O)(C(C)=O)C[C@@H]3OC1CC(NC(=O)C(CC(C)C)NC(=O)CN)C(O)C(C)O1` (stereo partly drawn), in the test with Nucleic Acid [1], the Maximal binding was 0.14. The Ka in the test on Nucleic Acid [2] is 30000 M⁻¹.
`COc1cccc2c1C(=O)c1c(O)c3c(c(O)c1C2=O)C[C@@](O)(C(C)=O)C[C@@H]3O[C@H]1C[C@H](N)[C@H](O)[C@H](C)O1`: the Maximal binding with Nucleic Acid [1] is 0.16. The Ka in the test on Nucleic Acid [2] amounted to 310000 M⁻¹.
Take `COc1cccc2c1C(=O)c1c(O)c3c(c(O)c1C2=O)C[C@@](O)(C(C)=O)C[C@@H]3O[C@H]1C[C@H](NC(=O)[C@H](C)NC(=O)[C@@H](N)CC(C)C)[C@H](O)[C@H](C)O1`: the Maximal binding in the test on Nucleic Acid [1] is 0.12. In the test on Nucleic Acid [2], the Ka was 40000 M⁻¹.
Consider `CCC(C)C(N)C(=O)NC1CC(O[C@H]2C[C@](O)(C(C)=O)Cc3c(O)c4c(c(O)c32)C(=O)c2c(OC)cccc2C4=O)OC(C)C1O` (stereo partly drawn), for which the Maximal binding in the test on Nucleic Acid [1] is 0.19. Besides, the Ka in the test on Nucleic Acid [2] worked out at 110000 M⁻¹.
The matching figures for `COc1cccc2c1C(=O)c1c(O)c3c(c(O)c1C2=O)C[C@@](O)(C(C)=O)C[C@@H]3O[C@H]1C[C@H](NC(=O)[C@H](C)N)[C@H](O)[C@H](C)O1`: 0.19 and 90000 M⁻¹.
Consider `COc1cccc2c1C(=O)c1c(O)c3c(c(O)c1C2=O)C[C@@](O)(C(C)=O)C[C@@H]3O[C@H]1C[C@H](NC(=O)[C@H](CC(C)C)NC(=O)[C@H](C)N)[C@H](O)[C@H](C)O1`, for which the Maximal binding in the test with Nucleic Acid [1] is 0.17. Besides, in the test on Nucleic Acid [2], the Ka turned out to be 20000 M⁻¹.
The matching figures for `COc1cccc2c1C(=O)c1c(O)c3c(c(O)c1C2=O)C[C@@](O)(C(C)=O)C[C@@H]3OC1CC(NC(=O)CN)C(O)C(C)O1` (stereo partly drawn): 0.16 and 130000 M⁻¹.
Regarding `COc1cccc2c1C(=O)c1c(O)c3c(c(O)c1C2=O)C[C@@](O)(C(C)=O)C[C@@H]3OC1CC(NC(=O)C(N)C(C)C)C(O)C(C)O1` (stereo partly drawn), the Maximal binding in the test on Nucleic Acid [1] is 0.18. In the test with Nucleic Acid [2], the Ka worked out at 110000 M⁻¹.
On to `COc1cccc2c1C(=O)c1c(O)c3c(c(O)c1C2=O)C[C@@](O)(C(C)=O)C[C@@H]3OC1CC(NC(=O)C(N)CC(C)C)C(O)C(C)O1` (stereo partly drawn), for which the Maximal binding in the test with Nucleic Acid [1] is 0.2. In the test on Nucleic Acid [2], the Ka worked out at 130000 M⁻¹.
